A short description of data set [1]: Half life (t1/2) was determined. Type of data set: ADME. In short, it runs like this: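 Hydrolytic stability: compound from a 0.1 mg/mL ethanol stock was spiked into 10 mM phosphate buffer, pH 6, and held at 60 °C (±0.2 °C). Periodic HPLC or LC-MS/MS analysis was run, and k_obs came from linear regression of peak integration (n = 3). Selected compounds were also tested in diluted (1:4) agar at 37 °C.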

The test system of another data set is Escherichia coli. Description: Minimum concentration required to inhibit Escherichia coli ATCC 25922. Type of data set: functional. In short, it runs like this:
(§1)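 Broth doubling-dilution MIC in Mueller Hinton broth against ATCC quality-control strains, incubated 24 h at 37 °C in ambient air. Poorly water-soluble compounds were dissolved in minimal DMSO. Values are in µg/mL.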

The test system of another data set is Enterococcus faecalis. Description: Minimum concentration required to inhibit Enterococcus faecalis ATCC 29212. The class given is functional. The method, boiled down: as §1
In another data set the test system is Pseudomonas aeruginosa. Description: Minimum concentration required to inhibit Pseudomonas aeruginosa ATCC 27853. The class given is functional. The method, boiled down: as §1
For data set [2], the system named is Staphylococcus aureus. Description: Minimum concentration required to inhibit Staphylococcus aureus ATCC 25923. The class given is functional. In short, it runs like this: as §1
The test system of data set [3] is Staphylococcus aureus. Description: Tested for antibacterial activity against Staphylococcus aureus. The class given is functional.

`CCCCCCCCCCCC(=O)OCCC[n+]1ccccc1`: the “Log t1/2” value in data set [1] came out at 1.81. In addition, the MIC against Escherichia coli came out at 125 µg/mL; against Enterococcus faecalis, 4 µg/mL; against Pseudomonas aeruginosa it was 250 µg/mL; against Staphylococcus aureus [2], 4 µg/mL. The MLC with Escherichia coli was determined as 125 µg/mL; with Enterococcus faecalis it was 16 µg/mL; with Pseudomonas aeruginosa it was 250 µg/mL; in the data set with Staphylococcus aureus [2] it was 4 µg/mL. Besides, the “Log 1/MIC” value in the data set with Staphylococcus aureus [3] is -0.6.

In the case of `CCCCCCCC/C=C/CCCCCCCC(=O)OCC[n+]1ccccc1.[Br-]`, the “Log t1/2” value in data set [1] is reported as 1.17. In addition, the MIC in the data set on Escherichia coli was found to be 62 µg/mL; in the data set on Enterococcus faecalis it was 4 µg/mL; against Pseudomonas aeruginosa it was 250 µg/mL; with Staphylococcus aureus [2], 8 µg/mL. The MLC with Escherichia coli is 125 µg/mL; with Enterococcus faecalis, 62 µg/mL; in the data set with Pseudomonas aeruginosa, 250 µg/mL; in the data set with Staphylococcus aureus [2] it was 16 µg/mL. The “Log 1/MIC” value in the data set with Staphylococcus aureus [3] is -0.9.

`CCCCCCCCCCCCCCCC(=O)OCC[N+](CCCC)(CCCC)CCCC`: the “Log t1/2” value in data set [1] is on record as 0.12. Further, the MIC against Escherichia coli came out at 125 µg/mL; against Enterococcus faecalis it was 4 µg/mL; against Pseudomonas aeruginosa, 250 µg/mL; in the data set on Staphylococcus aureus [2] it was 2 µg/mL. The MLC stood at 250 µg/mL in the data set on Escherichia coli, 8 µg/mL with Enterococcus faecalis, 1000 µg/mL in the data set on Pseudomonas aeruginosa and 2 µg/mL in the data set with Staphylococcus aureus [2]. The “Log 1/MIC” value in the data set with Staphylococcus aureus [3] was -0.3.

As to `CCCCCCCCCCCC(=O)OCC[N+](CCCC)(CCCC)CCCC.CCCCCCCCCCCCCCCC(=O)OCC[N+](CCCC)(CCCC)CCCC.[Br-].[Br-]`, the values for the minimal inhibitory concentration (MIC) in the data set on Escherichia coli, against Enterococcus faecalis and against Staphylococcus aureus [2] were 250 µg/mL, 16 µg/mL and 4 µg/mL, respectively. The MLC in the data set on Escherichia coli is 500 µg/mL; in the data set on Enterococcus faecalis, 16 µg/mL; in the data set on Pseudomonas aeruginosa, above 2000 µg/mL; with Staphylococcus aureus [2], 32 µg/mL.

For the molecule `CCCCCCCCCCCC(=O)OCC[N+](CC)(CC)CC.[Br-]`, the “Log t1/2” value in data set [1] is recorded as 0.52. Further, the MIC against Escherichia coli was 16 µg/mL; against Enterococcus faecalis it was 32 µg/mL; in the data set on Pseudomonas aeruginosa, 250 µg/mL; with Staphylococcus aureus [2], 16 µg/mL. Moreover, the MLC in the data set on Escherichia coli is 125 µg/mL; in the data set on Enterococcus faecalis it was 32 µg/mL; with Pseudomonas aeruginosa, 250 µg/mL; in the data set with Staphylococcus aureus [2], 16 µg/mL. In addition, the “Log 1/MIC” value in the data set on Staphylococcus aureus [3] is given as -1.2.

As to `CCCCCCCCCCCCCCCCOC(=O)CC[n+]1ccccc1`, the MIC against Escherichia coli was above 1000 µg/mL; against Enterococcus faecalis it was 250 µg/mL; with Pseudomonas aeruginosa, above 1000 µg/mL; in the data set with Staphylococcus aureus [2], 250 µg/mL. The MLC in the data set on Escherichia coli is above 1000 µg/mL; in the data set on Enterococcus faecalis, 500 µg/mL; with Pseudomonas aeruginosa, above 1000 µg/mL; in the data set on Staphylococcus aureus [2], 250 µg/mL. Besides, the “Log 1/MIC” value in the data set on Staphylococcus aureus [3] turned out to be 0.42.

For the molecule `O=C(O)CC[n+]1ccccc1`, the MIC in the data set with Escherichia coli, against Enterococcus faecalis, against Pseudomonas aeruginosa and in the data set with Staphylococcus aureus [2] was above 1000 µg/mL in each case. The MLC in the data set with Escherichia coli, in the data set with Enterococcus faecalis, with Pseudomonas aeruginosa and in the data set with Staphylococcus aureus [2] was above 1000 µg/mL each time.

`O=C(O)C[n+]1ccccc1`: the MIC with Escherichia coli came to 12800 µg/mL; against Enterococcus faecalis, 12800 µg/mL; against Pseudomonas aeruginosa, 12800 µg/mL; in the data set on Staphylococcus aureus [2], 6400 µg/mL. Besides, the MLC in the data set on Escherichia coli, in the data set on Enterococcus faecalis, with Pseudomonas aeruginosa and in the data set on Staphylococcus aureus [2] was 12800 µg/mL throughout.

Turning to `CCCCCCCCCCCCCCCCCCNC(=O)C[n+]1ccccc1.CCCCCCCCCCCCNC(=O)C[n+]1ccccc1.[Cl-].[Cl-]`, the MIC in the data set with Escherichia coli turned out to be 125 µg/mL; in the data set on Enterococcus faecalis, 8 µg/mL; in the data set on Pseudomonas aeruginosa, 500 µg/mL; in the data set with Staphylococcus aureus [2] it was 8 µg/mL. The MLC in the data set on Escherichia coli turned out to be 125 µg/mL; in the data set with Enterococcus faecalis it was 16 µg/mL; with Pseudomonas aeruginosa it was 500 µg/mL; with Staphylococcus aureus [2], 32 µg/mL.

`CCCCCCCCCCCC(=O)OCC[N+](CC)(CC)CC.CCCCCCCCCCCC(=O)OCC[N+](CCCC)(CCCC)CCCC.CCCCCCCCCCCC(=O)OCC[n+]1ccccc1.CCCCCCCCCCCCNC(=O)C[n+]1ccccc1.[Br-].[Br-].[Br-].[Br-]`: the MIC with Escherichia coli was found to be 125 µg/mL; in the data set on Enterococcus faecalis it was 32 µg/mL; in the data set on Pseudomonas aeruginosa, 500 µg/mL; in the data set with Staphylococcus aureus [2], 16 µg/mL. Moreover, the MLC is 250 µg/mL in the data set with Escherichia coli, 32 µg/mL in the data set with Enterococcus faecalis, 1000 µg/mL in the data set on Pseudomonas aeruginosa and 250 µg/mL in the data set with Staphylococcus aureus [2].

With `OCCC[n+]1ccccc1`, the MIC against Escherichia coli, against Enterococcus faecalis, against Pseudomonas aeruginosa and in the data set on Staphylococcus aureus [2] was above 2000 µg/mL throughout. For the same molecule, the MLC with Escherichia coli, in the data set on Enterococcus faecalis, in the data set on Pseudomonas aeruginosa and in the data set with Staphylococcus aureus [2] was above 2000 µg/mL throughout.

With `CC(=O)OC[n+]1ccccc1.[Cl-]`, the MIC in the data set with Escherichia coli amounted to 3200 µg/mL; against Enterococcus faecalis it was 320 µg/mL; in the data set on Pseudomonas aeruginosa it was 3200 µg/mL; against Staphylococcus aureus [2], 3200 µg/mL. For the same molecule, the MLC in the data set with Escherichia coli, with Enterococcus faecalis, in the data set with Pseudomonas aeruginosa and with Staphylococcus aureus [2] was 3200 µg/mL each time.

As to `CCCCCCCCCCCCCCCCOC(=O)C[n+]1ccccc1`, in data set [1], the “Log t1/2” value is given as -0.9. In addition, the MIC with Escherichia coli was 6400 µg/mL; against Enterococcus faecalis it was above 12800 µg/mL; in the data set with Pseudomonas aeruginosa it was 6400 µg/mL; against Staphylococcus aureus [2], 12800 µg/mL. The MLC with Escherichia coli was 12800 µg/mL; in the data set with Enterococcus faecalis it was above 12800 µg/mL; in the data set with Pseudomonas aeruginosa, 6400 µg/mL; in the data set on Staphylococcus aureus [2], 12800 µg/mL. Further, in the data set with Staphylococcus aureus [3], the “Log 1/MIC” value is reported as -4.1.

`CCCCCCCCCCCCCCCCCCOC(=O)C[n+]1ccccc1`: the “Log t1/2” value in data set [1] is -1.1. For the same molecule, the MIC against Escherichia coli, against Enterococcus faecalis, in the data set with Pseudomonas aeruginosa and in the data set on Staphylococcus aureus [2] was above 12800 µg/mL each time. Besides, the MLC with Escherichia coli, in the data set on Enterococcus faecalis, in the data set on Pseudomonas aeruginosa and in the data set with Staphylococcus aureus [2] was above 12800 µg/mL in each case. In the data set with Staphylococcus aureus [3], the “Log 1/MIC” value was -4.1.

For `CCCCCCCCCCCC(=O)OCC[n+]1ccccc1.CCCCCCCCCCCCCCCC(=O)OCC[n+]1ccccc1.CCCCCCCCCCCCCCCCCC(=O)OCC[n+]1ccccc1.[Br-].[Br-].[Br-]`, the MIC is 125 µg/mL against Escherichia coli, 32 µg/mL against Enterococcus faecalis, above 2000 µg/mL in the data set with Pseudomonas aeruginosa and 8 µg/mL in the data set with Staphylococcus aureus [2]. Besides, the MLC in the data set with Escherichia coli was 250 µg/mL; with Enterococcus faecalis it was 32 µg/mL; in the data set with Pseudomonas aeruginosa, above 2000 µg/mL; in the data set with Staphylococcus aureus [2], 16 µg/mL.

Turning to `CCOC(=O)C(C)[n+]1ccccc1` (stereo not drawn), the MIC against Escherichia coli, against Enterococcus faecalis, against Pseudomonas aeruginosa and in the data set on Staphylococcus aureus [2] was above 12800 µg/mL throughout. Also, the MLC in the data set on Escherichia coli, with Enterococcus faecalis, with Pseudomonas aeruginosa and in the data set on Staphylococcus aureus [2] was above 12800 µg/mL in each case.

Turning to `C[N+](C)(C)CCO` [CHOLINE], the MIC in the data set with Escherichia coli, with Enterococcus faecalis, in the data set with Pseudomonas aeruginosa and against Staphylococcus aureus [2] was above 2000 µg/mL each time. The MLC in the data set on Escherichia coli, in the data set with Enterococcus faecalis, in the data set on Pseudomonas aeruginosa and in the data set on Staphylococcus aureus [2] was above 2000 µg/mL in each case.

In the case of `CCCCCCCCCCCC(=O)OCC[N+](C)(C)C`, the MIC is 64 µg/mL with Escherichia coli, 16 µg/mL in the data set on Enterococcus faecalis, 250 µg/mL against Pseudomonas aeruginosa and 16 µg/mL with Staphylococcus aureus [2]. For the same molecule, the MLC with Escherichia coli turned out to be 64 µg/mL; in the data set with Enterococcus faecalis it was 64 µg/mL; in the data set on Pseudomonas aeruginosa, 250 µg/mL; in the data set with Staphylococcus aureus [2] it was 16 µg/mL.

Consider `CCOC(=O)C[n+]1ccccc1`, for which the MIC in the data set with Escherichia coli, in the data set on Enterococcus faecalis, in the data set on Pseudomonas aeruginosa and in the data set on Staphylococcus aureus [2] was above 12800 µg/mL in each case. Besides, the MLC with Escherichia coli, with Enterococcus faecalis, in the data set with Pseudomonas aeruginosa and in the data set on Staphylococcus aureus [2] was above 12800 µg/mL each time.

`CCCCCCCCCCCC(=O)OCC[N+](CC)(CC)CC.CCCCCCCCCCCCCCCC(=O)OCC[N+](CC)(CC)CC.[Br-].[Br-]`: the MIC in the data set with Escherichia coli was 500 µg/mL; against Enterococcus faecalis, 32 µg/mL; against Pseudomonas aeruginosa it was above 2000 µg/mL; against Staphylococcus aureus [2], 8 µg/mL. In addition, the MLC was 500 µg/mL in the data set on Escherichia coli, 125 µg/mL in the data set with Enterococcus faecalis, above 2000 µg/mL with Pseudomonas aeruginosa and 16 µg/mL in the data set on Staphylococcus aureus [2].

In the case of `CC[N+](CC)(CC)CCO.[Br-]`, the MIC in the data set on Escherichia coli, in the data set on Enterococcus faecalis, against Pseudomonas aeruginosa and in the data set with Staphylococcus aureus [2] was above 1000 µg/mL each time. The MLC with Escherichia coli, in the data set with Enterococcus faecalis, in the data set with Pseudomonas aeruginosa and with Staphylococcus aureus [2] was above 1000 µg/mL each time.

For the molecule `CCCCCCCCCCCC(=O)OCC[N+](CC)(CC)CC.CCCCCCCCCCCC(=O)OCC[n+]1ccccc1.[Br-].[Br-]`, the MIC against Escherichia coli is 125 µg/mL; in the data set on Enterococcus faecalis, 64 µg/mL; against Pseudomonas aeruginosa, 1000 µg/mL; against Staphylococcus aureus [2], 32 µg/mL. For the same molecule, the MLC with Escherichia coli came to 250 µg/mL; with Enterococcus faecalis, 64 µg/mL; with Pseudomonas aeruginosa, 1000 µg/mL; with Staphylococcus aureus [2] it was 125 µg/mL.

As usually defined, the MIC is the lowest concentration found to suppress growth.

For the origin of these results see ChEMBL document CHEMBL1145092, “Soft antimicrobial agents: synthesis and activity of labile environmentally friendly long chain quaternary ammonium compounds” (J Med Chem, 2003).
